Key:
OVCAR-8 [1] = assay: Cytotoxicity against human OVCAR8 cells assessed as cell growth at 10 uM after 48 hrs by sulforhodamine B assay; format: functional; settings: OVCAR-8, 48 h, read-out: Activity
UACC-257 = assay: Cytotoxicity against human UACC257 cells assessed as cell growth at 10 uM after 48 hrs by sulforhodamine B assay; format: functional; settings: UACC-257, 48 h, read-out: Activity
TK-10 [2] = assay: Growth inhibition of human TK10 cells after 48 hrs by sulforhodamine B assay; format: functional, cell-based; settings: TK-10, 48 h; for CC50: read-out: LC50 (the source's name)
Outline: (§1)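 Cells grown in RPMI 1640 with 5% FBS and 2 mM L-glutamine, seeded at 5,000–40,000 cells/well according to doubling time. After 24 h, time-zero plates are TCA-fixed. Five concentrations (10-fold or ½log dilutions, DMSO stocks) are applied for 48 h at 37 °C, 5% CO₂. Cells are TCA-fixed, SRB-stained and read at 515 nm. IC₅₀ is taken from [(Ti−Tz)/(C−Tz)]×100 = 50.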

A549 [3] = assay: Cytotoxicity against human A549 cells assessed as cell growth at 1 uM after 48 hrs by sulforhodamine B assay; format: functional; settings: A549, 48 h, read-out: Activity
Outline: (§2)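 Cells grown in RPMI 1640 with 5% FBS and 2 mM L-glutamine, seeded at 5,000–40,000 cells/well by doubling time. Time-zero plates TCA-fixed after 24 h. Five concentrations (10-fold or half-log dilutions from DMSO stock) added; 48 h at 37 °C, 5% CO2. Cold TCA fixation (final 10%, 60 min, 4 °C), 0.4% SRB stain, dye solubilized in 10 mM trizma base, A515.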

MDA-MB-435 = assay: Cytotoxicity against human MDA-MB-435 cells assessed as cell growth at 0.01 uM after 48 hrs by sulforhodamine B assay; format: functional; settings: MDA-MB-435, 48 h, read-out: Activity
ACHN = assay: Cytotoxicity against human ACHN cells assessed as cell growth at 100 nM after 48 hrs by sulforhodamine B assay; format: functional; settings: read-out: Activity; outline: as §2
OVCAR-8 [4] = assay: Cytotoxicity against human OVCAR8 cells assessed as cell growth at 100 nM after 48 hrs by sulforhodamine B assay; format: functional; settings: OVCAR-8, 48 h, read-out: Activity
U-251 = assay: Cytotoxicity against human U251 cells assessed as cell growth at 10 uM after 48 hrs by sulforhodamine B assay; format: functional; settings: U-251, 48 h, read-out: Activity
TK-10 [5] = assay: Cytotoxicity against human TK10 cells assessed as cell growth at 1 uM after 48 hrs by sulforhodamine B assay; format: functional; settings: TK-10, 48 h, read-out: Activity
BT-549 = assay: Growth inhibition of human BT549 cells after 48 hrs by sulforhodamine B assay; format: functional, cell-based; settings: BT-549, 48 h; for CC50: read-out: LC50 (the source's name)
Outline: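 Five-dose SRB assay. Cells in RPMI 1640 with 5% FBS and 2 mM L-glutamine were seeded at 5,000–40,000 cells/well, with a TCA-fixed time-zero plate (Tz) taken at 24 h. Compound stocks were in DMSO, serially diluted 10-fold or ½-log to five concentrations, and incubated 48 h at 37 °C. Plates were stained with SRB and read at 515 nm. IC₅₀ was taken where [(Ti−Tz)/(C−Tz)]×100 = 50.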

CAKI-1 [6] = assay: Cytotoxicity against human Caki1 cells assessed as cell growth at 0.01 uM after 48 hrs by sulforhodamine B assay; format: functional; settings: CAKI-1, 48 h, read-out: Activity; outline: as §2
K562 = assay: Cytotoxicity against human K562 cells assessed as cell growth at 0.01 uM after 48 hrs by sulforhodamine B assay; format: functional; settings: K562, 48 h, read-out: Activity
A549 [7] = assay: Cytotoxicity against human A549 cells assessed as cell growth at 0.01 uM after 48 hrs by sulforhodamine B assay; format: functional; settings: A549, 48 h, read-out: Activity; outline: as §2
COLO 205 = assay: Cytotoxicity against human COLO205 cells assessed as cell growth at 1 uM after 48 hrs by sulforhodamine B assay; format: functional; settings: COLO 205, 48 h, read-out: Activity; outline: as §2
SNB-19 = assay: Cytotoxicity against human SNB19 cells assessed as cell growth at 0.001 uM after 48 hrs by sulforhodamine B assay; format: functional; settings: SNB-19, 48 h, read-out: Activity
HL-60(TB) = assay: Cytotoxicity against human HL-60(TB) cells assessed as cell growth at 100 nM after 48 hrs by sulforhodamine B assay; format: functional; settings: HL-60, 48 h, read-out: Activity
Outline: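 Five-concentration HL-60(TB) test in RPMI 1640 with 5% FBS and 2 mM L-glutamine. Cells are plated at 5,000–40,000/well and a TCA-fixed time-zero plate is read at drug addition after 24 h. Drug is dissolved in DMSO and given as five 10-fold or ½log dilutions for 48 h at 37 °C, 5% CO2. Settled cells are fixed with TCA, stained with SRB and read at 515 nm.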

OVCAR-8 [8] = assay: Growth inhibition of human OVCAR8 cells after 48 hrs by sulforhodamine B assay; format: functional, cell-based; settings: for CC50: read-out: LC50 (the source's name); outline: as §1
NCI-H322M = assay: Cytotoxicity against human NCI-H322M cells assessed as cell growth at 1 uM after 48 hrs by sulforhodamine B assay; format: functional; settings: read-out: Activity
CAKI-1 [9] = assay: Cytotoxicity against human Caki1 cells assessed as cell growth at 0.001 uM after 48 hrs by sulforhodamine B assay; format: functional; settings: CAKI-1, 48 h, read-out: Activity; outline: as §2
HCT-15 [10] = assay: Cytotoxicity against human HCT15 cells assessed as cell growth at 0.001 uM after 48 hrs by sulforhodamine B assay; format: functional; settings: HCT-15, 48 h, read-out: Activity
MDA-MB-468 = assay: Cytotoxicity against human MDA-MB-468 cells assessed as cell growth at 10 uM after 48 hrs by sulforhodamine B assay; format: functional; settings: MDA-MB-468, 48 h, read-out: Activity
LOX IMVI = assay: Cytotoxicity against human LOXIMVI cells assessed as cell growth at 0.001 uM after 48 hrs by sulforhodamine B assay; format: functional; settings: read-out: Activity
M14 = assay: Cytotoxicity against human M14 cells assessed as cell growth at 0.001 uM after 48 hrs by sulforhodamine B assay; format: functional; settings: M14, 48 h, read-out: Activity
A498 = assay: Cytotoxicity against human A498 cells assessed as cell growth at 10 uM after 48 hrs by sulforhodamine B assay; format: functional; settings: A498, 48 h, read-out: Activity; outline: as §2
SF-539 = assay: Cytotoxicity against human SF539 cells assessed as cell growth at 0.01 uM after 48 hrs by sulforhodamine B assay; format: functional; settings: SF-539, 48 h, read-out: Activity
SW-620 = assay: Cytotoxicity against human SW620 cells assessed as cell growth at 0.001 uM after 48 hrs by sulforhodamine B assay; format: functional; settings: SW-620, 48 h, read-out: Activity
UACC-62 = assay: Growth inhibition of human UACC62 cells after 48 hrs by sulforhodamine B assay; format: functional, cell-based; settings: UACC-62, 48 h; outline: as §1
HCT-15 [11] = assay: Cytotoxicity against human HCT15 cells assessed as cell growth at 1 uM after 48 hrs by sulforhodamine B assay; format: functional; settings: HCT-15, 48 h, read-out: Activity

Compound	growth at 10 µM (OVCAR-8 [1]) [%]	growth at 10 µM (UACC-257) [%]	GI50 (TK-10 [2]) [µM]	IC50 (TK-10 [2]) [µM]	TGI (TK-10 [2]) [µM]	CC50 (TK-10 [2]) [µM]	growth at 1 µM (A549 [3]) [%]	growth at 0.01 µM (MDA-MB-435) [%]	growth at 0.1 µM (ACHN) [%]	growth at 0.1 µM (OVCAR-8 [4]) [%]	growth at 10 µM (U-251) [%]	growth at 1 µM (TK-10 [5]) [%]	TGI (BT-549) [µM]	CC50 (BT-549) [µM]	growth at 0.01 µM (CAKI-1 [6]) [%]	growth at 0.01 µM (K562) [%]	growth at 0.01 µM (A549 [7]) [%]	growth at 1 µM (COLO 205) [%]	growth at 0.001 µM (SNB-19) [%]	growth at 0.1 µM (HL-60(TB)) [%]	other results
CC(=O)Nc1cccc(-c2ccc(-c3ccnc(NC(=O)Nc4cc(C(F)(F)F)cc(C(F)(F)F)c4)n3)cn2)c1.Cl	-84	-89	16.8	16.8	39.8	94.1	10	97	93	85	-96	80	20.4	46.3	104	32	67	52	95	80	GI50 (BT-549): 7.07 µM; IC50 (BT-549): 7.07 µM; GI50 (OVCAR-8 [8]; Homo sapiens, OVCAR-8, 48 h): 2070 nM; TGI (OVCAR-8 [8]; Homo sapiens, OVCAR-8, 48 h): 5.93 µM; IC50 (OVCAR-8 [8]; Homo sapiens, OVCAR-8, 48 h, read-out: IC50): 2070 nM; CC50 (OVCAR-8 [8]; Homo sapiens, OVCAR-8, 48 h): 26.4 µM; growth at 1 µM (NCI-H322M): 12%; growth at 0.001 µM (CAKI-1 [9]): 108%; growth at 0.001 µM (HCT-15 [10]): 96%; growth at 10 µM (MDA-MB-468): 100%; growth at 0.001 µM (LOX IMVI): 95%; growth at 0.001 µM (M14): 94%; growth at 10 µM (A498): -77%; growth at 0.01 µM (SF-539): 78%; growth at 0.001 µM (SW-620): 95%; GI50 (UACC-62): 2860 nM; IC50 (UACC-62): 2860 nM; LC50 (concentration causing 50% net cell kill) (UACC-62): 35.7 µM; TGI (UACC-62): 12.7 µM; growth at 1 µM (HCT-15 [11]): 18%
CC(=O)c1ccccc1-c1ccc(-c2ccnc(NC(=O)Nc3cc(N4CCOCC4)cc(C(F)(F)F)c3)n2)cn1	53	92	> 100	5.46	> 100	> 100	82	95	91	66	39	32	> 100	> 100	92	75	102	106	98	73	TGI (OVCAR-8 [8]; Homo sapiens, OVCAR-8, 48 h): > 100 µM; CC50 (OVCAR-8 [8]; Homo sapiens, OVCAR-8, 48 h): > 100 µM; IC50 (OVCAR-8 [8]; ovcar-8): Not Active; growth at 1 µM (NCI-H322M): 88%; growth at 0.001 µM (CAKI-1 [9]): 97%; growth at 0.001 µM (HCT-15 [10]): 98%; growth at 10 µM (MDA-MB-468): 65%; growth at 0.001 µM (LOX IMVI): 104%; growth at 0.001 µM (M14): 94%; growth at 10 µM (A498): 98%; growth at 0.01 µM (SF-539): 107%; growth at 0.001 µM (SW-620): 98%; GI50 (UACC-62): > 100000 nM; IC50 (UACC-62): > 100000 nM; LC50 (concentration causing 50% net cell kill) (UACC-62): > 100 µM; TGI (UACC-62): > 100 µM; growth at 1 µM (HCT-15 [11]): 88%

— ChEMBL document CHEMBL1165943, “Design and synthesis of new anticancer pyrimidines with multiple-kinase inhibitory effect” (Bioorg Med Chem, 2010)
